Reference: ChEMBL document CHEMBL1938298, “Synthesis and characterization of [¹²⁵I]2-iodo N-[(S)-{(S)-1-methylpiperidin-2-yl}(phenyl)methyl]3-trifluoromethyl-benzamide as novel imaging probe for glycine transporter 1” (Bioorg Med Chem, 2011)
Active and inactive are the calls of the source. The calls are words filed in the database; no cut-off is given here.

How the values were obtained:
[1] = test system: Intestine; test: Drug uptake in ddY mouse intestine at 11.1 kBq, iv after 15 min by gamma counting; format: ADME, organism-based; details: in vivo
How it was run: (§1)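 Male ddY mice (6 weeks, 30–35 g) received about 11.1 kBq [125I]tracer in 0.1 mL i.v. via tail vein. Killed at set times, organs dissected and weighed, radioactivity gamma counted. Reported as % injected dose/g tissue, mean ± SD, n = 5–6.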

[2] = test system: Intestine; test: Drug uptake in ddY mouse intestine at 11.1 kBq, iv after 60 min by gamma counting; format: ADME, organism-based; details: in vivo, 1 h; how it was run: as §1
[3] = test system: Lung; test: Drug uptake in ddY mouse lung at 11.1 kBq, iv after 5 min by gamma counting; format: ADME, organism-based; details: in vivo
How it was run: (§2)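 Male ddY mice (6 weeks, 30–35 g) were given about 11.1 kBq of [125I]tracer in 0.1 mL i.v. via the tail vein. At each time point the animals were killed and organs dissected, weighed and gamma-counted. Uptake is expressed as % injected dose per gram of tissue, mean ± SD, n = 5–6.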

[4] = Metabolic stability in ddY mouse brain assessed as compound remaining at 185 kBq after 5 mins by radio-TLC; format: ADME, tissue-based; details: read-out: Stability
[5] = test system: Stomach; test: Drug uptake in ddY mouse stomach at 11.1 kBq, iv after 180 min by gamma counting; format: ADME, organism-based; details: in vivo, 3 h; how it was run: as §2
[6] = test system: Liver; test: Drug uptake in ddY mouse liver at 11.1 kBq, iv after 180 min by gamma counting; format: ADME, organism-based; details: in vivo, 3 h; how it was run: as §2
[7] = test system: Nucleic Acid; test: Ratio of drug level in brain to blood in ddY mouse at 11.1 kBq, iv after 5 min by gamma counting; format: ADME, organism-based
[8] = test system: Mus musculus; test: In vivo binding affinity to GlyT1 in ddY mouse brain medullary region at 33.3 kBq, iv after 30 mins in presence of N-Me-SSR504734 2 mg/kg, iv administered 15 mins prior to compound administration relative to control; format: functional, Medulla of organ
How it was run: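 Male ddY mice (6 W, 30–35 g) were given [125I]5 (ca. 33.3 kBq, 0.1 mL) iv via tail vein. Blocker (2 mg/kg in 30% DMSO/saline) was given iv 15 min before the tracer. Mice were killed 30 or 60 min after injection and the brain regions were dissected and weighed. Gamma counting gave % dose/g, compared with control; n = 5–6.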

[9] = target: T1, Sodium- and chloride-dependent glycine transporter 1 (Rattus norvegicus) (UniProt P28572); test: Binding affinity to GlyT1 in rat brain midbrain at 0.03 to 0.04 nM preincubated for 20 mins in binding buffer before compound addition measured after 30 mins by autoradiography in presence of 10 mM GlyT1 substrate glycine relative to control; format: tissue-based; details: tested as the 125I-labelled form
T1 sequence (whole entry): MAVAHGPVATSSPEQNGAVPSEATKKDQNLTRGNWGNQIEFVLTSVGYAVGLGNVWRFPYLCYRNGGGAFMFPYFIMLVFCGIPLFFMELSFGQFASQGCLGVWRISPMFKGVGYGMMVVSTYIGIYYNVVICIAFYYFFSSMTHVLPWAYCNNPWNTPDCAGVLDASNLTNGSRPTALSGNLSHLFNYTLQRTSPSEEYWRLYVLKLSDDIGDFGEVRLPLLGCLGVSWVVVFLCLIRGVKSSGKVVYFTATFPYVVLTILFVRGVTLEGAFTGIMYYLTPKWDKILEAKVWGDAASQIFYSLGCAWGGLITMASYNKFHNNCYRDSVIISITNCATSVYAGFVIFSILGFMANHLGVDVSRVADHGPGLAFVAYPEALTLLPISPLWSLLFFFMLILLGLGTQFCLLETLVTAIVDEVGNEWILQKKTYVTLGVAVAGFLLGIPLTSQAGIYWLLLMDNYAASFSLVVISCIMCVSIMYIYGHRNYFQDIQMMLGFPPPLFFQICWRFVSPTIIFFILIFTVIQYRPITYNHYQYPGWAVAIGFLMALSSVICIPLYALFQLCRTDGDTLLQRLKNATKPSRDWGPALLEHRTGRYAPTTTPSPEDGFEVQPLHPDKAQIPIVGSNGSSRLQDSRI

[10] = target: T1, Sodium- and chloride-dependent glycine transporter 1 (Rattus norvegicus); test: Binding affinity to GlyT1 in rat brain cerebellum at 0.03 to 0.04 nM preincubated for 20 mins in binding buffer before compound addition measured after 30 mins by autoradiography in presence of 0.01 mM GlyT1 inhibitor HPCP relative to control; format: tissue-based; details: tested as the 125I-labelled form
How it was run: (§3)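 Rat brain sagittal sections (20 µm) preincubated 20 min at 25 °C in Tris-HCl buffer pH 7.5 (NaCl, KCl, MgCl2, CaCl2), then 30 min at 25 °C with [125I] tracer (100 kBq, 0.03–0.04 nM) plus competitor (10 µM; glycine 1 or 10 mM). Cold washes, imaging plate 3 days, ROI PSL minus background per mm². % control from ≥triplicate slices, three rats.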

[11] = test system: Mus musculus; test: In vivo binding affinity to GlyT1 in ddY mouse brain thalamus at 33.3 kBq, iv after 60 mins in presence of SSR504734 2 mg/kg, iv administered 15 mins prior to compound administration relative to control; format: functional, organism-based; set-up: dose 2 mg/kg; details: tested as the 125I-labelled form
[12] = target: T1, Sodium- and chloride-dependent glycine transporter 1 (Rattus norvegicus); test: Binding affinity to GlyT1 in rat brain hippocampus at 0.03 to 0.04 nM preincubated for 20 mins in binding buffer before compound addition measured after 30 mins by autoradiography in presence of 0.01 mM GlyT1 inhibitor SSR504734 relative to control; format: tissue-based; details: tested as the 125I-labelled form; how it was run: as §3
[13] = target: T1, Sodium- and chloride-dependent glycine transporter 1 (Rattus norvegicus); test: Binding affinity to GlyT1 in rat brain midbrain at 0.03 to 0.04 nM preincubated for 20 mins in binding buffer before compound addition measured after 30 mins by autoradiography relative to control; format: tissue-based; details: tested as the 125I-labelled form
[14] = target: T1, Sodium- and chloride-dependent glycine transporter 1 (Rattus norvegicus); test: Binding affinity to GlyT1 in rat brain cerebellum at 0.03 to 0.04 nM preincubated for 20 mins in binding buffer before compound addition measured after 30 mins by autoradiography in presence of 0.01 mM GlyT1 inhibitor SSR504734 relative to control; format: tissue-based; details: tested as the 125I-labelled form; how it was run: as §3
[15] = target: T1, Sodium- and chloride-dependent glycine transporter 1 (Rattus norvegicus); test: Binding affinity to GlyT1 in rat brain corpus callosum at 0.03 to 0.04 nM preincubated for 20 mins in binding buffer before compound addition measured after 30 mins by autoradiography in presence of 0.01 mM GlyT1 inhibitor SSR504734 relative to control; format: tissue-based; details: tested as the 125I-labelled form; how it was run: as §3
[16] = target: T1, Sodium- and chloride-dependent glycine transporter 1 (Rattus norvegicus); test: Binding affinity to GlyT1 in rat brain cerebral cortex at 0.03 to 0.04 nM preincubated for 20 mins in binding buffer before compound addition measured after 30 mins by autoradiography in presence of 0.01 mM GlyT1 inhibitor ALX5407 relative to control; format: tissue-based; details: tested as the 125I-labelled form; how it was run: as §3
[17] = target: T1, Sodium- and chloride-dependent glycine transporter 1 (Rattus norvegicus); test: Binding affinity to GlyT1 in rat brain striatum at 0.03 to 0.04 nM preincubated for 20 mins in binding buffer before compound addition measured after 30 mins by autoradiography in presence of 0.01 mM GlyT1 inhibitor HPCP relative to control; format: tissue-based; details: tested as the 125I-labelled form
[18] = test system: Mus musculus; test: In vivo binding affinity to GlyT1 in ddY mouse brain striatum at 33.3 kBq, iv after 30 mins in presence of N-Me-SSR504734 2 mg/kg, iv administered 15 mins prior to compound administration relative to control; format: functional, organism-based; set-up: dose 2 mg/kg; details: tested as the 125I-labelled form
[19] = target: T1, Sodium- and chloride-dependent glycine transporter 1 (Rattus norvegicus); test: Binding affinity to GlyT1 in rat brain striatum at 0.03 to 0.04 nM preincubated for 20 mins in binding buffer before compound addition measured after 30 mins by autoradiography relative to control; format: tissue-based; details: tested as the 125I-labelled form

Drug uptake [1]	Drug uptake [2]	Drug uptake [3]	remaining at 5 min [4]	Drug uptake [5]	Drug uptake [6]	Ratio [7]	Activity [9]	Activity [10]	Activity [12]	Activity [13]	Activity [14]	Activity [15]	Activity [16]	Activity [17]	Activity [19]	SMILES	Activity [8]	Activity [11]	Activity [18]
3.25 % ID/g	9.59 % ID/g	19.3 % ID/g	92%	12.73 % ID/g	15.05 % ID/g	1.57										CN1CCCC[C@H]1[C@@H](NC(=O)c1cccc(C(F)(F)F)c1[125I])c1ccccc1	59%		
							52.1%	23%	46.3%	Active	27.7%	21.8%	57.6%	31.8%	inactive	CN1CCCC[C@H]1[C@@H](NC(=O)c1cccc(C(F)(F)F)c1I)c1ccccc1		inactive	Active
